Compound activity (PubChem BioAssay)
HCT116 bCat-KO: beta-catenin-lacking colon tumor cell growth suppression; HCT116 beta-catenin knockout viability, CellTiter-Glo, 60 h; active compounds read low; viability, % at 10 µM; actives 1.5% (n = 140,000);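 active means viability at or under a set limit, the compound median less 4 SD, cut at about 6% in these data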;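 further: 0% = Hyamine 1622 control at 20 µM and 100% = untreated cell control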
H69AR growth 86K: blocks growth of human H69AR lung tumor cells. H69AR lung tumor viability, ATP luminescence, 72 h; active compounds read low. viability, % at 10 µM. actives 6% (n = 85,000). AID 598;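 active means viability at or below 40%; inactive means viability above 40%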;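 further: multidrug resistant small cell line overexpressing MRP-1 efflux transporter; 100% = mean luminescence of untreated control wells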
Fibroblast inh: blocks proliferation of human lung fibroblasts; viability, % at 10 µM; actives 1.1% (n = 85,000); LL 47 human lung fibroblast viability, ATP luminescence; active compounds read low; AID 719;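 active means viability at or below 50% in the single dose screen; inactive means viability above 50%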;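 further: compound exposure lasted 72 h before the ATP readout; 100% = median luminescence of untreated cell-only wells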
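Test system: LL 47 human lung fibroblasts / Incubation: 72 h compound exposure at 37 °C after overnight plating / Technique: luminescent ATP detection, CellTiter-Glo / Compound dosing: 0.1% DMSO in all compound wells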
Phagocyt inh: macrophage phagocytosis inhibition; AID 1029; J774A.1 macrophage IgG-bead phagocytosis, imaging; inhibition, % at 5 µM; actives 0.07% (n = 110,000);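 active means inhibition above the mean of the plate negative controls plus 5 SD, cut at about 13% in these data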;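 further: phagocytic index as fraction of beads internalized from green versus red external bead signal; plate controls were DMSO negative control for no effect and cytochalasin-D positive control for full effect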
HUVEC prolif 384: blocks proliferation of human endothelial cells | HUVEC proliferation, CellTiter-Glo luminescence, 72 h; active compounds read low | viability, % at 10 µM (by protocol) | actives 1.1% (n = 86,000);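 active means viability at or below 30%; inactive means viability above 30%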;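 further: 100% = median luminescence of DMSO-only cell control wells on each plate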
PTEN del growth: suppresses growth of cells with PTEN deletion | viability, % at 10 µM | AID 827 | HCT116 PTEN-null viability, CellTiter-Glo, 60 h; active compounds read low | actives 1.2% (n = 140,000);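 active means viability at or below a set limit, 4 SD under the median of all tested compounds, cut at about 3.7% in these data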;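 further: PTEN knockout HCT116 line with beta catenin targeted HCT116 as companion control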
* marks the source's active call; other numbers are inactive results; nt = no result given; [ ] = another dose, or the depositor's remark. The sample as a whole holds a higher share of hits than the screen did.

SMILES	HCT116 bCat-KO	H69AR growth 86K	Fibroblast inh	Phagocyt inh	HUVEC prolif 384	PTEN del growth
Cc1ccc(N2CC(C(=O)NCc3ccccn3)CC2=O)cc1 (centres undefined)	104	94	97	-2	97	91
COc1ccc(C(=O)Nc2nnc(-c3ccccc3)o2)cc1OC	59	33*	93	0	86	55
CCC1(C)Cc2c(sc3c2c(=O)n(C)c2nnc(SCc4ccccc4)n32)CO1 (centres undefined)	72	15*	100	0	70	71
CCC(=O)N1CCN(c2ccccc2NC(=O)COc2cc(C)ccc2C(C)C)CC1	8	36*	90	2	53	4
COc1ccc(CNC(=O)c2c(C)oc3c2C(=O)c2ccccc2C3=O)cc1	1.3*	nt	nt	nt	nt	1.3*
Cc1[nH]n2c(=O)cc(C(C)C)nc2c1-c1ccccc1	67	14*	66	-2	58	74
COc1c2occc2c(OC)c2c(=O)cc(C(F)(F)C(F)(F)F)oc12	99	107	101	0	100	106
Cc1ccc(-n2c(O)c(C=Nc3ccc4c(c3)OCO4)c3ccccc3c2=O)cc1C	2.0*	nt	nt	-1	nt	2.4*
CCOC(=O)C1=C(c2ccccc2)Nc2ncnn2C1c1cc(OC)ccc1OC (centres undefined)	99	39*	101	-1	100	90
CCCSc1nnc(NC(=O)Nc2ccc(F)cc2)s1	42	11*	47*	-1	47	41
Cc1cc(NCCN2CCOCC2)n2ncc(-c3ccccc3)c2n1	75	25*	93	0	96	80
CCOc1cc(N2CCOCC2)c(OCC)cc1NC(=O)COC(=O)c1cccc2ccccc12	80	nt	nt	-3	nt	76
O=C(Nc1nc(COc2ccccc2)cs1)C12CC3CC(CC(C3)C1)C2	39	39*	87	-1	56	30
Cc1ccc(Oc2ccc(S(=O)(=O)N3CCOCC3)cc2C(N)=O)c(-n2nc3ccccc3n2)c1	15	31*	53	10	42	10
O=C(Nc1ccc(Cl)c(Cl)c1)Nc1ccc(N2CCCC2)c(S(=O)(=O)Nc2ccccc2Cl)c1	1.6*	nt	nt	-14	nt	1.4*
COc1ccc(/C=N/NC(=O)CNc2n[nH]c(=O)[nH]c2=O)cc1OC	90	nt	nt	97*[artifact]	nt	99
CCN(CC)C(=O)c1sc(NC(=O)c2ccc3c(c2)OCO3)c(C#N)c1C	98	94	100	0	93	101
CCc1ccc(-c2nc(CN3CCCC(C(=O)O)C3)c(C)o2)cc1 (centres undefined)	109	107	98	0	108	91
N/C(=N\OC(=O)CCCCCN1C(=O)c2ccccc2C1=O)c1ccccc1	101	nt	nt	0	nt	103
Cc1cc(C)c2oc(C(=O)Nc3ccc(S(=O)(=O)N4CCCC(C)C4)cc3)cc(=O)c2c1 (centres undefined)	82	nt	nt	-3	nt	81
FC(F)Oc1ccc(NC(=S)NCC2COc3ccccc3O2)cc1 (centres undefined)	99	nt	nt	-7	nt	102
C=CCNC(=O)C1CC(c2cccc(OC)c2)=NO1 (centres undefined)	65	2.8*	96	-3	94	61
COc1ccc(OC)c(NC(=O)c2c(NC(=O)CNCc3ccco3)sc3c2CCC3)c1	90	16*	78	0	80	79
COc1ccc(-c2coc3cc(OC)cc(O)c3c2=O)cc1	78	88	99	nt	111	88
CC1(C)N(O)CC(c2cccs2)=[N+]1[O-]	82	103	113	-2	95	91
SMILES	HCT116 bCat-KO	H69AR growth 86K	Fibroblast inh	Phagocyt inh	HUVEC prolif 384	PTEN del growth
CC(=O)Nc1ccc(NC(=O)CSc2nnc(-c3ccco3)n2Cc2ccco2)cc1	70	11*	94	-2	92	86
COC(=O)c1ccc2c(c1)NC(=O)C(N1CCCC1)S2 (centres undefined)	85	nt	nt	-1	nt	84
Cc1ccc(-n2c3c(cc(C(=O)NCc4ccco4)c2=O)C(=O)CC(C)(C)C3)cc1	89	51	97	0	84	94
O=C(Nc1nc(-c2cc(Cl)sc2Cl)cs1)c1ccc(Br)s1	18	nt	nt	-1	nt	4
COc1ccc(OC)c(S(=O)(=O)N(C)CC(=O)N2CCN(c3cccc(Cl)c3)CC2)c1	81	78	93	-1	78	89
COc1ccc(C)cc1C(=O)CCC(=O)Nc1ccccc1N1CCOCC1	1.2*	81	91	0	110	1.2*
CCOC(=O)Nc1ccc(C)cc1Br	0.4*	109	107	-2	104	0.2*
COc1ccc(C(=O)/C=C(\C)Nc2ccc(NC(C)=O)cc2)cc1	104	nt	nt	0	nt	89
Cc1ccc(Cn2ccc(NC(=O)c3noc4c3CCc3ccccc3-4)n2)cc1	36	103	104	1	81	52
S=c1[nH]ncn1/N=C/c1cccc(Oc2ccccc2)c1	107	1.7*	100	0	81	107
CCOc1cc(C#N)c(NC(=O)CSc2nnnn2-c2ccc(OC)cc2)cc1OCC	93	36*	92	0	99	87
COc1ccc(-c2c(-c3ccc(OCC(=O)NN)cc3O)n[nH]c2C(F)(F)F)cc1	90	nt	nt	-7	nt	98
O=S(=O)(/N=C(/c1ccc(F)cc1)N1CCCCC1)c1ccc(Cl)cc1	85	nt	nt	-8	nt	86
CCOC(=O)c1c(C(=O)OCC)c(C)n(CCc2ccc(OC)c(OC)c2)c1C	86	nt	nt	-4	nt	98
Cn1nc(C(=O)Nc2c(-c3ccccc3)nc3sccn23)c2ccccc2c1=O	97	26*	40*	0	41	100
O=C(c1cc2c(s1)CCCC2)N1CCN(S(=O)(=O)c2ccccc2C(F)(F)F)CC1	74	nt	nt	-6	nt	100
C#CC[N+](C)(C)CCCCCCCCCC	13	nt	nt	-11	nt	12
CCCCN(CCCC)S(=O)(=O)c1ccc(C(=O)Nc2nnc(CSC)o2)cc1	17	nt	nt	-2	nt	16
COc1cccc(C(=O)c2sc(NC(C)C)nc2N)c1	4.9*	46	43*	nt	52	4
COc1ccc(N=C2NN=C(c3c(C)[nH]c4ccccc34)CS2)cc1	3.8*	nt	nt	-1	nt	5
CCCn1nnc(NC(=O)COc2ccc(C3CCCCC3)cc2)n1	86	98	98	-2	94	97
CSc1nc2ccc3nc(NC(=O)c4ccccc4)sc3c2s1	90	32*	97	nt	109	80
COc1ccc(C2c3c(oc4ccccc4c3=O)C(=O)N2c2ccccn2)cc1 (centres undefined)	74	78	88	-1	99	74
COCCN(CC(=O)NCc1ccc(OC)cc1)C(=O)CCC(=O)Nc1nccs1	95	97	101	0	95	104
O=S(=O)(c1ccc(N2CCCC2c2nc3ccccc3s2)nc1)N1CCOCC1 (centres undefined)	90	23*	88	0	97	88
